From ChEMBL document CHEMBL1143838, “Candida albicans and Candida dubliniensis respond differently to echinocandin antifungal agents in vitro” (2007)
Converted amounts (≈) assume the structure as drawn. *1 amine or outer side, *2 acyl side, *3 side chain or, on linkers, in order; H or OH if unused. Where a SMILES comes first, the peptide text is derived from it. Bridges are numbered along the chain shown (N, C = ends). [ ]: non-standard residue; d: D form. The star is where a group is joined. pTerphenylCO(4''-OnC5H11) = CCCCCOc1ccc(-c2ccc(-c3ccc(C(=O)*)cc3)cc2)cc1; Orn(4R-OH,5R-OH) = O=C([C@H](C[C@@H](O)[C@@H](O)N[*:3])N[*:1])[*:2]; hTyr(3S-OH,4S-OH) = N[C@H](C(=O)O)[C@H](O)[C@@H](O)c1ccc(O)cc1; Pro(3S-OH,4S-Me) = C[C@H]1CN[C@H](C(=O)O)[C@H]1O; Hyp = O=C(O)[C@@H]1C[C@@H](O)CN1

Columns and labels:
Assay type in all cases: functional
Candida dubliniensis [1] = experiment: Antifungal activity against Candida dubliniensis B71507 after 24 hrs by EUCAST test
Summary of the method: (§1)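 Yeasts were grown overnight at 30°C in NGY, then inoculated at 10^5 yeasts/ml initial concentration into MOPS-buffered RPMI 1640 with 2% glucose containing aqueous doubling dilutions of drug. Plates were held at 35°C for 24 h. MICs came from triplicate spectrophotometric dose-response data at 50% and 80% growth-reduction endpoints. Trailing meant a >100-fold gap between these endpoints; paradoxical meant regrowth ≥5% above the curve minimum.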

Candida dubliniensis [2] = experiment: Antifungal activity against Candida dubliniensis ANSA 23a after 24 hrs by EUCAST test; summary of the method: as §1
Candida albicans [3] = experiment: Antifungal activity against Candida albicans T25 after 24 hrs by EUCAST test
Summary of the method: (§2)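 EUCAST broth microdilution with aqueous doubling dilutions of drug. Inoculum grown overnight at 30°C in NGY, then added to MOPS-buffered RPMI 1640 with 2% glucose at an initial 10^5 yeasts/ml. Incubated 35°C for 24 h. MICs taken from triplicate spectrophotometric dose-response data as 50% and 80% growth-reduction endpoints.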

Candida albicans [4] = experiment: Antifungal activity against Candida albicans JIMS132203 after 24 hrs by CLSI M27-A test
Summary of the method: (§3)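 CLSI M27-A broth microdilution with aqueous doubling dilutions of drug. Inoculum grown overnight at 30°C in NGY medium, then added to MOPS-buffered RPMI 1640 at an initial 10^3 yeasts/ml. Incubated 35°C for 24 h. MIC read visually as the lowest concentration giving a marked decrease in visible growth; paradoxical or trailing growth noted.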

Candida albicans [5] = experiment: Antifungal activity against Candida albicans SC5314 after 24 hrs by EUCAST test; conditions: SC5314, 24 h; summary of the method: as §2
Candida albicans [6] = experiment: Antifungal activity against Candida albicans NR4 after 24 hrs by CLSI M27-A test; summary of the method: as §3
Candida dubliniensis [7] = experiment: Antifungal activity against Candida dubliniensis KR after 24 hrs by EUCAST test; summary of the method: as §1
Candida albicans [8] = experiment: Antifungal activity against Candida albicans AM2003/0083 after 24 hrs by EUCAST test; summary of the method: as §2
Candida dubliniensis [9] = experiment: Antifungal activity against Candida dubliniensis AMCC after 24 hrs by CLSI M27-A test; summary of the method: as §3
Candida albicans [10] = experiment: Antifungal activity against Candida albicans JIMS101103 after 24 hrs by EUCAST test; summary of the method: as §2
Candida dubliniensis [11] = experiment: Antifungal activity against Candida dubliniensis J931021 after 24 hrs by EUCAST test; summary of the method: as §1
Candida albicans [12] = experiment: Antifungal activity against Candida albicans SCS140136P after 24 hrs by EUCAST test; summary of the method: as §2
Candida dubliniensis [13] = experiment: Antifungal activity against Candida dubliniensis Leic875 after 24 hrs by CLSI M27-A test
Summary of the method: (§4)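 Broth microdilution with echinocandins as aqueous doubling dilutions. Yeasts were grown overnight at 30°C in NGY and seeded at 10^3 yeasts/ml initial concentration in MOPS-buffered RPMI 1640, then incubated at 35°C for 24 h. The MIC was read visually as the lowest concentration giving a marked decrease in visible growth; paradoxical or trailing growth was noted.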

Candida dubliniensis [14] = experiment: Antifungal activity against Candida dubliniensis SCS17154969-2 after 24 hrs by EUCAST test; summary of the method: as §1
Candida albicans [15] = experiment: Antifungal activity against Candida albicans JIMS146204 after 24 hrs by EUCAST test; summary of the method: as §2
Candida dubliniensis [16] = experiment: Antifungal activity against Candida dubliniensis SCS65875C after 24 hrs by CLSI M27-A test; summary of the method: as §4
Candida dubliniensis [17] = experiment: Antifungal activity against Candida dubliniensis Leic952 after 24 hrs by EUCAST test; summary of the method: as §1
Pichia kudriavzevii [18] = experiment: Antifungal activity against Candida krusei ATCC 6258 after 24 hrs by CLSI M27-A test; conditions: ATCC 6258, 24 h
Summary of the method: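 Broth microdilution per CLSI M27-A. Drugs were prepared as aqueous doubling dilutions. Inoculum was grown overnight at 30°C in neopeptone-yeast extract-glucose medium, then added to MOPS-buffered RPMI 1640 at an initial 10^3 yeasts/ml. Plates were incubated at 35°C for 24 h. MIC was read visually as the lowest concentration giving a marked decrease in visible growth.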

Candida albicans [19] = experiment: Antifungal activity against Candida albicans JIMS132203 after 24 hrs by EUCAST test; summary of the method: as §2
Candida albicans [20] = experiment: Antifungal activity against Candida albicans NR4 after 24 hrs by EUCAST test; summary of the method: as §2
Candida dubliniensis [21] = experiment: Antifungal activity against Candida dubliniensis FS after 24 hrs by EUCAST test; summary of the method: as §1
Candida albicans [22] = experiment: Antifungal activity against Candida albicans T32 after 24 hrs by EUCAST test; summary of the method: as §2
Candida albicans [23] = experiment: Antifungal activity against Candida albicans SCS68858 after 24 hrs by EUCAST test; summary of the method: as §2
Candida dubliniensis [24] = experiment: Antifungal activity against Candida dubliniensis SCS65875C after 24 hrs by EUCAST test; summary of the method: as §1
Candida dubliniensis [25] = experiment: Antifungal activity against Candida dubliniensis 81/060 after 24 hrs by EUCAST test; summary of the method: as §2
Candida albicans [26] = experiment: Antifungal activity against Candida albicans NR3 after 24 hrs by CLSI M27-A test; summary of the method: as §3
Pichia kudriavzevii [27] = experiment: Antifungal activity against Candida krusei ATCC 6258 after 24 hrs by EUCAST test; conditions: ATCC 6258, 24 h; summary of the method: as §1
Candida dubliniensis [28] = experiment: Antifungal activity against Candida dubliniensis 910Aa after 24 hrs by CLSI M27-A test; summary of the method: as §3
Candida albicans [29] = experiment: Antifungal activity against Candida albicans NCPF6525 after 24 hrs by EUCAST test; summary of the method: as §2
Candida albicans [30] = experiment: Antifungal activity against Candida albicans B06-341 after 24 hrs by EUCAST test; summary of the method: as §2
Candida dubliniensis [31] = experiment: Antifungal activity against Candida dubliniensis 75/043 after 24 hrs by EUCAST test; summary of the method: as §2
Candida albicans [32] = experiment: Antifungal activity against Candida albicans T28 after 24 hrs by CLSI M27-A test; summary of the method: as §3
Candida dubliniensis [33] = experiment: Antifungal activity against Candida dubliniensis B71507 after 24 hrs by CLSI M27-A test; summary of the method: as §4
Candida dubliniensis [34] = experiment: Antifungal activity against Candida dubliniensis 90/033 after 24 hrs by EUCAST test; summary of the method: as §2
Candida dubliniensis [35] = experiment: Antifungal activity against Candida dubliniensis SCS59662 after 24 hrs by CLSI M27-A test; summary of the method: as §4
Candida parapsilosis = experiment: Antifungal activity against Candida parapsilosis ATCC 22019 after 24 hrs by EUCAST test; conditions: Lodderomyces parapsilosis, ATCC 22019, 24 h; summary of the method: as §1
Candida albicans [36] = experiment: Antifungal activity against Candida albicans SCS68858 after 24 hrs by CLSI M27-A test; summary of the method: as §3
Candida dubliniensis [37] = experiment: Antifungal activity against Candida dubliniensis KR after 24 hrs by CLSI M27-A test; summary of the method: as §4
Candida dubliniensis [38] = experiment: Antifungal activity against Candida dubliniensis SCS17154969-2 after 24 hrs by CLSI M27-A test; summary of the method: as §4
Candida dubliniensis [39] = experiment: Antifungal activity against Candida dubliniensis 75/043 after 24 hrs by CLSI M27-A test; summary of the method: as §3
Candida albicans [40] = experiment: Antifungal activity against Candida albicans HK04M102095 after 24 hrs by EUCAST test; summary of the method: as §2
Candida albicans [41] = experiment: Antifungal activity against Candida albicans Y109 after 24 hrs by CLSI M27-A test; summary of the method: as §3
Candida albicans [42] = experiment: Antifungal activity against Candida albicans SCS140136P after 24 hrs by CLSI M27-A test; summary of the method: as §3
Candida albicans [43] = experiment: Antifungal activity against Candida albicans NR2 after 24 hrs by CLSI M27-A test; summary of the method: as §3

## CCCCCOc1ccc(-c2ccc(-c3ccc(C(=O)N[C@H]4C[C@@H](O)[C@@H](O)NC(=O)[C@@H]5[C@@H](O)[C@@H](C)CN5C(=O)[C@H]([C@@H](C)O)NC(=O)[C@H]([C@H](O)[C@@H](O)c5ccc(O)cc5)NC(=O)[C@@H]5C[C@@H](O)CN5C(=O)[C@H]([C@@H](C)O)NC4=O)cc3)cc2)cc1 [ANIDULAFUNGIN] ({pTerphenylCO(4''-OnC5H11)}-[Orn(4R-OH,5R-OH)]T[Hyp][hTyr(3S-OH,4S-OH)]T[Pro(3S-OH,4S-Me)]; lactam 1-C)
Candida dubliniensis [1]
  MIC50: 0.25 µg/mL (≈ 0.219 µM)
Candida dubliniensis [2]
  MIC50: ≤ 0.032 µg/mL
Candida albicans [3]
  MIC50: 0.5 µg/mL (≈ 0.438 µM)
Candida albicans [4]
  MIC50: ≤ 0.032 µg/mL
Candida albicans [5]
  MIC50: ≤ 0.032 µg/mL
Candida albicans [6]
  MIC50: 0.25 µg/mL (≈ 0.219 µM)
Candida dubliniensis [7]
  MIC50: ≤ 0.032 µg/mL
Candida albicans [8]
  MIC50: ≤ 0.032 µg/mL
Candida dubliniensis [9]
  MIC50: ≤ 0.032 µg/mL
Candida albicans [10]
  MIC50: ≤ 0.032 µg/mL
Candida dubliniensis [11]
  MIC50: 16 µg/mL (≈ 14 µM)
Candida albicans [12]
  MIC50: ≤ 0.032 µg/mL
Candida dubliniensis [13]
  MIC50: ≤ 0.032 µg/mL
Candida dubliniensis [14]
  MIC50: 0.063 µg/mL (≈ 0.0553 µM)
Candida albicans [15]
  MIC50: ≤ 0.032 µg/mL
Candida dubliniensis [16]
  MIC50: ≤ 0.032 µg/mL
Candida dubliniensis [17]
  MIC50: 8 µg/mL (≈ 7.02 µM)
Pichia kudriavzevii [18]
  MIC50: 0.13 µg/mL (≈ 0.114 µM)
Candida albicans [19]
  MIC50: ≤ 0.032 µg/mL
Candida albicans [20]
  MIC50: 0.13 µg/mL (≈ 0.114 µM)
Candida dubliniensis [21]
  MIC50: 4 µg/mL (≈ 3.51 µM)
Candida albicans [22]
  MIC50: ≤ 0.032 µg/mL
Candida albicans [23]
  MIC50: ≤ 0.032 µg/mL
Candida dubliniensis [24]
  MIC50: ≤ 0.032 µg/mL
Candida dubliniensis [25]
  MIC50: ≤ 0.032 µg/mL
Candida albicans [26]
  MIC50: 1 µg/mL (≈ 0.877 µM)
Pichia kudriavzevii [27]
  MIC50: 0.063 µg/mL (≈ 0.0553 µM)
Candida dubliniensis [28]
  MIC50: ≤ 0.032 µg/mL
Candida albicans [29]
  MIC50: 0.25 µg/mL (≈ 0.219 µM)
Candida albicans [30]
  MIC50: 0.13 µg/mL (≈ 0.114 µM)
Candida dubliniensis [31]
  MIC50: ≤ 0.032 µg/mL
Candida albicans [32]
  MIC50: ≤ 0.032 µg/mL
Candida dubliniensis [33]
  MIC50: ≤ 0.032 µg/mL
Candida dubliniensis [34]
  MIC50: 8 µg/mL (≈ 7.02 µM)
Candida dubliniensis [35]
  MIC50: ≤ 0.032 µg/mL
Candida parapsilosis
  MIC50: 0.5 µg/mL (≈ 0.438 µM)
Candida albicans [36]
  MIC50: ≤ 0.032 µg/mL
Candida dubliniensis [37]
  MIC50: ≤ 0.032 µg/mL
Candida dubliniensis [38]
  MIC50: ≤ 0.032 µg/mL
Candida dubliniensis [39]
  MIC50: ≤ 0.032 µg/mL
Candida albicans [40]
  MIC50: ≤ 0.032 µg/mL
Candida albicans [41]
  MIC50: 0.25 µg/mL (≈ 0.219 µM)
Candida albicans [42]
  MIC50: ≤ 0.032 µg/mL
Candida albicans [43]
  MIC50: 0.5 µg/mL (≈ 0.438 µM)
